Here are results for one compound from ChEMBL document CHEMBL4346686, “Discovery and biological evaluation of novel androgen receptor antagonist for castration-resistant prostate cancer” (Eur J Med Chem, 2019).

A word on the IC50: it is the concentration that inhibits the measured activity by half. By AUC(0-t) is commonly meant the area under the concentration-time curve up to a stated or last time point. High values mean high exposure, low ones low exposure. In general, Tmax refers to the time from dosing to the highest level. A word on the AUC(0-inf): it is the area under the concentration-time curve extrapolated to infinity.

Data set [1] can be described thus: Antiproliferative activity against human LNCaP-AR cells assessed as reduction in cell viability incubated for 6 days by CCK8 assay. The format is functional, cell-based. To be noted: 144 h. A digest of the protocol:
(§1)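 Cells seeded (2×10^4 per well for VCaP, 1–3×10^3 for the others) and compound added after 24 h as a 9-point, 3-fold serial dilution. Exposure 6 days, then CCK-8 for 1–4 h and absorbance at 450 nm. IC50 from curve fit, mean of at least two independent experiments run in duplicate.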
(In general: Formazan colour is commonly taken as a measure of viable cells.)

The test system of data set [2] is CWR22R. Nature of the data set: Antiproliferative activity against human 22Rv1 cells assessed as reduction in cell viability incubated for 6 days by CCK8 assay. The format is functional, cell-based. To be noted: 22Rv1, 144 h. A digest of the protocol:
as §1

The test system of data set [3] is L02. The data set can be described thus: Antiproliferative activity against human L02 cells assessed as reduction in cell viability incubated for 6 days by CCK8 assay. Conditions: L02, 144 h; call rule not given here. In kind it is cell-based. The method, boiled down:
as §1

Data set [4] deals with T1, Androgen receptor (Homo sapiens) (UniProt P10275).
T1 sequence (whole entry): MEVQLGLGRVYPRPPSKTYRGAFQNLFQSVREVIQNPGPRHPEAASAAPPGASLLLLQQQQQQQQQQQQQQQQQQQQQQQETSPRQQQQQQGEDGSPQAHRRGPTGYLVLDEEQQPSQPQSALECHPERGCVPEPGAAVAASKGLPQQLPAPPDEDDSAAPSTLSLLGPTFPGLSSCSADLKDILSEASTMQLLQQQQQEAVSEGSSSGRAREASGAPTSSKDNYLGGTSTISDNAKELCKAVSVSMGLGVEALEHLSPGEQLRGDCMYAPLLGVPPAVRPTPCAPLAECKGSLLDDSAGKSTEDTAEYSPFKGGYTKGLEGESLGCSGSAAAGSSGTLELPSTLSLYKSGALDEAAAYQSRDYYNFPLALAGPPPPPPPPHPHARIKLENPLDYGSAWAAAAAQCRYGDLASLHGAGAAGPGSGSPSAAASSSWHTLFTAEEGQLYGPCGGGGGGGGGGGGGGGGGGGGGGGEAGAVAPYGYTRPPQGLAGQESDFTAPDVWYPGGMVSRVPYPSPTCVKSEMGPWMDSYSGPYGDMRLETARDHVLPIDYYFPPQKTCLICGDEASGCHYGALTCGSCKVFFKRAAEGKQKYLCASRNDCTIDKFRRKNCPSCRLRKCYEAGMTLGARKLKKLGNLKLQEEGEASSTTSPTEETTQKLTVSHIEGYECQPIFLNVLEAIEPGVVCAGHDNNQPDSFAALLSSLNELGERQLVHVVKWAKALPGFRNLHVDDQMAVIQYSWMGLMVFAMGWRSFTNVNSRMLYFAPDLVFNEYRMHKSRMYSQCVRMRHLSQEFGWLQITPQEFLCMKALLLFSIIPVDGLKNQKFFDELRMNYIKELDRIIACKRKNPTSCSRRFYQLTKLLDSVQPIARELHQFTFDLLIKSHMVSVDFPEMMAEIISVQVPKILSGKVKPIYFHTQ
Nature of the data set: Potency index, ratio of IC50 for enzalutamide to IC50 for compound for competitive displacement of [3H]R1881 from human AR expressed in LNCaP cells incubated for 24 hrs by scintillation counting method based radioligand competitive binding assay. The format is cell-based.

Data set [5] concerns the target T2, Steroid 17-alpha-hydroxylase/17,20 lyase (Homo sapiens, UniProt P05093).
T2 sequence (P05093 whole entry): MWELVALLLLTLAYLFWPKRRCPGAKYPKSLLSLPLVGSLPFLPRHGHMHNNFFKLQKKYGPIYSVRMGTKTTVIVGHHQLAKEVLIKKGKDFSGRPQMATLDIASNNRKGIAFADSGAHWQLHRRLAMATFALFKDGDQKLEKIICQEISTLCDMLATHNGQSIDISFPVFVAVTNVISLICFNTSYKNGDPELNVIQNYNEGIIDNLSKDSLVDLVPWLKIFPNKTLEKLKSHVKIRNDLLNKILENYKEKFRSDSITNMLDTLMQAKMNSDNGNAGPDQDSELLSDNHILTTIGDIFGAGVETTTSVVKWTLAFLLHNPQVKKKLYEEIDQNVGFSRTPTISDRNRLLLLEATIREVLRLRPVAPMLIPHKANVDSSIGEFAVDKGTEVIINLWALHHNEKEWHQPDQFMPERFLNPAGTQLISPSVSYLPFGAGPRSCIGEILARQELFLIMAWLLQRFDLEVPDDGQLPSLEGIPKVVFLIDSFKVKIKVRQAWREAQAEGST
The data set can be described thus: Inhibition of C-myc/DDK tagged human CYP17A1 expressed in HEK293T cells assessed as reduction in formation of 17-OHP at 10 uM incubated for 30 mins by LC-MS/MS analysis. The format is cell-based. To be noted: 0.5 h, 10 µM. A digest of the protocol: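 CYP17A1 activity measured as 17α-hydroxyprogesterone formation in 50 mM Tris pH 7.4, 5 mM MgCl2. Incubation 30 min at 37 °C, quenched with 20% trichloroacetic acid; product quantified by LC-MS/MS. Mean ± SD, n = 2.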

The nature of data set [6]: AUC (0 to t) in Sprague-Dawley rat at 30 mg/kg, po measured upto 24 hrs by LC-MS/MS analysis. The format is ADME, organism-based. Also noted: time < 24 hr, dose 30 mg/kg, route oral. To be noted: in vivo.
Data set [7] addresses T1, Androgen receptor (Homo sapiens). The data set can be described thus: Antagonist activity at androgen receptor in human VCaP cells assessed as inhibition of R1881-induced PSA mRNA expression after 24 hrs by qRT-PCR analysis. In kind it is cell-based. A digest of the protocol: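 VCaP cells held 48 h in DMEM with 5% charcoal-stripped FBS, then 24 h with compound plus 0.2 nM R1881. TRIzol RNA extraction, cDNA synthesis, qRT-PCR for the target mRNA normalized to GAPDH; mean ± SD, n = 3.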
In general terms: Quantitative PCR measures a nucleic acid by following its amplification.

The nature of data set [8]: Tmax in Sprague-Dawley rat at 30 mg/kg, po measured upto 24 hrs by LC-MS/MS analysis. The format is ADME, organism-based. To be noted: in vivo. The method, boiled down: (§2)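 Male SD rats (N = 3), single oral 30 mg/kg in PEG200/DMA (9:1, v/v). Blood from retrobulbar vein at 0–24 h; heparinized plasma, protein precipitation with methanol, LC-MS/MS quantitation; parameters by non-compartmental analysis.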

Data set [9] can be described thus: AUC ( 0 to infinity) in Sprague-Dawley rat at 30 mg/kg, po measured upto 24 hrs by LC-MS/MS analysis. Also noted: dose 30 mg/kg, time infinity, route oral. Conditions: in vivo. In kind it is ADME, organism-based. The method, boiled down:
as §2

The structures appear in SMILES notation.

`Cc1ccc(-c2c(C)noc2C)cc1Nc1ccc(C#N)c(Cl)c1`: the IC50 in [1] was 430 nM; in [2], 3.5 µM; in [3], 11.3 µM. Further, in data set [4], the Ratio IC50 worked out at 8. Moreover, in data set [5], the “inhibition (INH)” value is recorded as “Not Active”. Besides, the AUC(0-t) at 24 h in [6] is 4040 ng·h/mL. For the same compound, the Activity entry in [7] is “Dose-dependent effect”. The Tmax in data set [8] was found to be 30 min. In addition, in data set [9], the AUC(0-inf) amounted to 4060 ng·h/mL.
